In ChEMBL document CHEMBL4627263, “Hi-JAK-ing the ubiquitin system: The design and physicochemical optimisation of JAK PROTACs” (Bioorg Med Chem, 2020):
The source made the active and inactive calls. The calls are words filed in the database; no cut-off is given here.

Assays:
[1] = biological target: T1, E3 ubiquitin-protein ligase XIAP/Tyrosine-protein kinase JAK1 (Homo sapiens) (UniProt P23458+P98170); test: Protac activity at IAP/JAK1 in human THP1 cells assessed as increase in JAK1 degradation up to 10 uM after 24 hrs by Western blot analysis; type: cell-based; settings: THP-1
How it was run: (§1)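 Unstimulated THP-1 cells were exposed to PROTAC across 0.6–10 µM for 24 h. JAK1/JAK2 levels were read by automated Western blot using antibodies detecting only unphosphorylated JAK. % degradation is relative to basal levels in DMSO-treated cells, as the mean of separate experiments (n ≥ 3). Significance was assessed by one-tailed Student's t-test at each concentration.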

[2] = biological target: T2, E3 ubiquitin-protein ligase XIAP/Tyrosine-protein kinase JAK2 (Homo sapiens) (UniProt O60674+P98170); test: Protac activity at IAP/JAK2 in human THP1 cells assessed as increase in JAK2 degradation up to 10 uM after 24 hrs by Western blot analysis relative to control; type: cell-based; settings: THP-1; how it was run: as §1
[3] = Lipophilicity, log D of the compound at pH 7.4 by chromatographic method; type: physicochemical; settings: buffer
[4] = biological target: T1, E3 ubiquitin-protein ligase XIAP/Tyrosine-protein kinase JAK1 (Homo sapiens); test: Protac activity at IAP/JAk1 in human PBMC cells assessed as reduction in IL2-induced IFNgamma production measured after 1 hr; type: cell-based
How it was run: (§2)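 Human PBMCs were given a 1 h compound incubation in the IL-2-stimulated assay, with IFNγ signalling as the cellular potency readout, reported as pIC50.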

[5] = biological target: T1, E3 ubiquitin-protein ligase XIAP/Tyrosine-protein kinase JAK1 (Homo sapiens); test: Protac activity at IAP/JAK1 in human THP1 cells assessed as increase in JAK1 degradation at 5 uM after 24 hrs by Western blot analysis relative to control; type: cell-based; settings: THP-1; how it was run: as §1
[6] = biological target: T2, E3 ubiquitin-protein ligase XIAP/Tyrosine-protein kinase JAK2 (Homo sapiens); test: Protac activity at IAP/JAK2 in human THP1 cells assessed as increase in JAK2 degradation at 5 uM after 24 hrs by Western blot analysis relative to control; type: cell-based; settings: THP-1; how it was run: as §1
[7] = biological target: JAK3/JAK1 (Homo sapiens, UniProt P23458+P52333); test: Inhibition of JAK1/JAK3 in human PBMC cells assessed as reduction in IL2-induced IFNgamma production; type: cell-based; how it was run: as §2
[8] = biological target: Tyrosine-protein kinase JAK1 (Homo sapiens, UniProt P23458); test: Inhibition of JAK1 (unknown origin)
How it was run: (§3)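 Isolated biochemical JAK enzyme assays. pIC50 values are means of multiple separate experiments (n ≥ 2).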

[9] = biological target: Tyrosine-protein kinase JAK2 (Homo sapiens, UniProt O60674); test: Inhibition of JAK2 (unknown origin); how it was run: as §3
[10] = biological target: T3, Tyrosine-protein kinase JAK3 (Homo sapiens, UniProt P52333); test: Inhibition of JAK3 (unknown origin); how it was run: as §3
T3 sequence (P52333 whole entry): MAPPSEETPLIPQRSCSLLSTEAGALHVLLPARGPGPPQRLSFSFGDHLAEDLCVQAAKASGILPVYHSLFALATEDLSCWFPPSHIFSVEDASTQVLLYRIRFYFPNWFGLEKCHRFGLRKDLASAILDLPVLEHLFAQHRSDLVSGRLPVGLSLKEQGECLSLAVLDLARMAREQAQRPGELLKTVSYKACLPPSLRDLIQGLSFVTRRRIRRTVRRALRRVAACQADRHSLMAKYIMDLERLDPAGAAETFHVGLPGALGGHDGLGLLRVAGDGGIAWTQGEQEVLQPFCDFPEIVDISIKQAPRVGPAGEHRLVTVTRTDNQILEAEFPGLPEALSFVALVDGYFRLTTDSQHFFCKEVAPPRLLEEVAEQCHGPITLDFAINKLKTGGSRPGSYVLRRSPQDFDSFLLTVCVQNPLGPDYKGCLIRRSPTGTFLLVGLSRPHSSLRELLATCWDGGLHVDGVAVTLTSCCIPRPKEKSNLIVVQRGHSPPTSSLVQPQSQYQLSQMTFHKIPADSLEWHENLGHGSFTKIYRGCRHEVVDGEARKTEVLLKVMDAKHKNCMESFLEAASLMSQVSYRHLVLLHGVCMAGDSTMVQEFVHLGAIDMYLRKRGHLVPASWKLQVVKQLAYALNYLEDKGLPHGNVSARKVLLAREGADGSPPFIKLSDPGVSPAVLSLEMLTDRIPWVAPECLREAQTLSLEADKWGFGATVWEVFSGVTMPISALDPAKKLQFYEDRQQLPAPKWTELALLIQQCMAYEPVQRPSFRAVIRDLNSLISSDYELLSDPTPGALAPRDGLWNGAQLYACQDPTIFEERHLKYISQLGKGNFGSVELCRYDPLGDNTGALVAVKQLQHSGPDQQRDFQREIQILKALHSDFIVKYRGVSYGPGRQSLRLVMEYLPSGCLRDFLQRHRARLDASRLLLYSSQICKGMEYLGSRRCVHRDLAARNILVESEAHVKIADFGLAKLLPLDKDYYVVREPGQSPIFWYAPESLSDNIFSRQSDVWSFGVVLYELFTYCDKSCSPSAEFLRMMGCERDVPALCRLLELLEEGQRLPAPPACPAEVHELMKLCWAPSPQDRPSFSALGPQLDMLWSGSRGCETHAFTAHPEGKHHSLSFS

[11] = biological target: T1, E3 ubiquitin-protein ligase XIAP/Tyrosine-protein kinase JAK1 (Homo sapiens); test: Protac activity at IAP/JAK1 in human THP1 cells assessed as increase in JAK1 degradation at 5 uM after 24 hrs in presence of IAP ligand by Western blot analysis; type: cell-based; settings: THP-1
How it was run: (§4)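 Unstimulated THP-1 cells were co-treated for 24 h with PROTAC and increasing concentrations of free, active IAP ligand. JAK1/JAK2 protein was quantified by automated Western blot against DMSO-treated basal levels, as the mean of n ≥ 3 separate experiments. Significance was assessed by one-tailed t-test.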

[12] = biological target: T2, E3 ubiquitin-protein ligase XIAP/Tyrosine-protein kinase JAK2 (Homo sapiens); test: Protac activity at IAP/JAK2 in human THP1 cells assessed as increase in JAK2 degradation at 5 uM after 24 hrs in presence of IAP ligand by Western blot analysis; type: cell-based; settings: THP-1; how it was run: as §4
[13] = species: Homo sapiens; test: Selectivity ratio, difference between pIC50 for JAK1 (unknown origin) to pIC50 for inhibition of JAK1/JAK3 in human PBMC cells assessed as reduction in IL2-induced IFNgamma production; type: cell-based
How it was run: (§5)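 Permeability surrogate calculated as drop-off = 10^(biochemical JAK1 or JAK3 pIC50 − IL2 PBMC pIC50). The cellular step used a 1 h incubation.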

[14] = species: Homo sapiens; test: Selectivity ratio, difference between pIC50 for JAK3 (unknown origin) to pIC50 for inhibition of JAK1/JAK3 in human PBMC cells assessed as reduction in IL2-induced IFNgamma production; type: cell-based; how it was run: as §5
[15] = biological target: T2, E3 ubiquitin-protein ligase XIAP/Tyrosine-protein kinase JAK2 (Homo sapiens); test: Protac activity at IAP/JAK2 in human THP1 cells assessed as increase in JAK2 ubiquitination by immunoprecipitation assay; type: cell-based; settings: THP-1
[16] = biological target: T2, E3 ubiquitin-protein ligase XIAP/Tyrosine-protein kinase JAK2 (Homo sapiens); test: Protac activity at IAP/JAK2 in human THP1 cells assessed as increase in JAK2 degradation in presence of proteasome inhibitor MG132 by immunoprecipitation assay; type: cell-based; settings: THP-1
[17] = biological target: T1, E3 ubiquitin-protein ligase XIAP/Tyrosine-protein kinase JAK1 (Homo sapiens); test: Protac activity at IAP/JAK1 in human THP1 cells assessed as increase in JAK1 degradation in presence of proteasome inhibitor MG132 by immunoprecipitation assay; type: cell-based; settings: THP-1
[18] = biological target: T1, E3 ubiquitin-protein ligase XIAP/Tyrosine-protein kinase JAK1 (Homo sapiens); test: Protac activity at IAP/JAK1 in human THP1 cells assessed as increase in JAK1 degradation at 10 uM after 24 hrs by Western blot analysis; type: cell-based; settings: THP-1; how it was run: as §1
[19] = biological target: T2, E3 ubiquitin-protein ligase XIAP/Tyrosine-protein kinase JAK2 (Homo sapiens); test: Protac activity at IAP/JAK2 in human THP1 cells assessed as increase in JAK2 degradation at 10 uM after 24 hrs by Western blot analysis relative to control; type: cell-based; settings: THP-1; how it was run: as §1

T1 sequence (P23458 whole entry, looked up): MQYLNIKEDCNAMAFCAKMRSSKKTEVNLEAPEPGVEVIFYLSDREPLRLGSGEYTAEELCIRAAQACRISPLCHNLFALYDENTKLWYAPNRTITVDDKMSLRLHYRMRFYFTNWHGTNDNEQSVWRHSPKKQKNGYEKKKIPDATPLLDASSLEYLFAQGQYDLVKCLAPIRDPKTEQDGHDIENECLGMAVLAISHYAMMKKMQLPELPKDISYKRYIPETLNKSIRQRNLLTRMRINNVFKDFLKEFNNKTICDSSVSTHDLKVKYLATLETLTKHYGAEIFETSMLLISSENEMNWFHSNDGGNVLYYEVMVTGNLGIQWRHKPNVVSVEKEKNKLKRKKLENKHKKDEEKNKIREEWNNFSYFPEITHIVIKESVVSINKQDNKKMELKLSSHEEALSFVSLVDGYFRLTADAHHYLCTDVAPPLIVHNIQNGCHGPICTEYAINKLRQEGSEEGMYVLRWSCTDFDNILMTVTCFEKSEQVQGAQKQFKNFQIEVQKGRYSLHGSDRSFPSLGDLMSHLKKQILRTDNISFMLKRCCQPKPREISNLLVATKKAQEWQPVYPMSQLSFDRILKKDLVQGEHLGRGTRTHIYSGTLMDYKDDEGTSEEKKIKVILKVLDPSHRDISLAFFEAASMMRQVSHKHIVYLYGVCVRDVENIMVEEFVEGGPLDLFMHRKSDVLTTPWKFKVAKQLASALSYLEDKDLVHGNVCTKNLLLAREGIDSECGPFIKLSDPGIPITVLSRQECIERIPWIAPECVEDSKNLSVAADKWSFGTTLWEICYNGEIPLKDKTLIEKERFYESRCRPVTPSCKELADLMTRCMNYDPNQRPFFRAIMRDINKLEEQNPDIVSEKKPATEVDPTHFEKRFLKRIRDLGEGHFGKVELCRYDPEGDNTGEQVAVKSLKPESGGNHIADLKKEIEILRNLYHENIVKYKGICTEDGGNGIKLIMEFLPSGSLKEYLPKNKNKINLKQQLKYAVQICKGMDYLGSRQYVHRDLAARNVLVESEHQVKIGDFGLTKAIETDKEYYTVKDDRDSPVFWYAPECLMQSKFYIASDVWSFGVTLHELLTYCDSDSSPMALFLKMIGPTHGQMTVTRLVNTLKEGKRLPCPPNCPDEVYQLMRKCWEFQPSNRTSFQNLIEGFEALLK
T1 sequence (P98170 whole entry, looked up): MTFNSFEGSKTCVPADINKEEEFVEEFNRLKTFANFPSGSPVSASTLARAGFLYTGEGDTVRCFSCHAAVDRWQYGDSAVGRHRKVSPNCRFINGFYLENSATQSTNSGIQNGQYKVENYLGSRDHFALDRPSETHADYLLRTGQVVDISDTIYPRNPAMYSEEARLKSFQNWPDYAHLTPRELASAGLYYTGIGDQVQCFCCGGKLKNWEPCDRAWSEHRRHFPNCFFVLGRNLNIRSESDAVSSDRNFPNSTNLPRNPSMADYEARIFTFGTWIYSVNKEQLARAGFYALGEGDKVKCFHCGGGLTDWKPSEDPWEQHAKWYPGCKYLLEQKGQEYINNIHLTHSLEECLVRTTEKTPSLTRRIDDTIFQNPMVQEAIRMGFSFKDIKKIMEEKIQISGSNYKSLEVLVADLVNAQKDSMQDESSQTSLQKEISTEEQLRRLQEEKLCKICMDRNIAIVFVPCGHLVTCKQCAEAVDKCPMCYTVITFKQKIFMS
T2 sequence (O60674 whole entry, looked up): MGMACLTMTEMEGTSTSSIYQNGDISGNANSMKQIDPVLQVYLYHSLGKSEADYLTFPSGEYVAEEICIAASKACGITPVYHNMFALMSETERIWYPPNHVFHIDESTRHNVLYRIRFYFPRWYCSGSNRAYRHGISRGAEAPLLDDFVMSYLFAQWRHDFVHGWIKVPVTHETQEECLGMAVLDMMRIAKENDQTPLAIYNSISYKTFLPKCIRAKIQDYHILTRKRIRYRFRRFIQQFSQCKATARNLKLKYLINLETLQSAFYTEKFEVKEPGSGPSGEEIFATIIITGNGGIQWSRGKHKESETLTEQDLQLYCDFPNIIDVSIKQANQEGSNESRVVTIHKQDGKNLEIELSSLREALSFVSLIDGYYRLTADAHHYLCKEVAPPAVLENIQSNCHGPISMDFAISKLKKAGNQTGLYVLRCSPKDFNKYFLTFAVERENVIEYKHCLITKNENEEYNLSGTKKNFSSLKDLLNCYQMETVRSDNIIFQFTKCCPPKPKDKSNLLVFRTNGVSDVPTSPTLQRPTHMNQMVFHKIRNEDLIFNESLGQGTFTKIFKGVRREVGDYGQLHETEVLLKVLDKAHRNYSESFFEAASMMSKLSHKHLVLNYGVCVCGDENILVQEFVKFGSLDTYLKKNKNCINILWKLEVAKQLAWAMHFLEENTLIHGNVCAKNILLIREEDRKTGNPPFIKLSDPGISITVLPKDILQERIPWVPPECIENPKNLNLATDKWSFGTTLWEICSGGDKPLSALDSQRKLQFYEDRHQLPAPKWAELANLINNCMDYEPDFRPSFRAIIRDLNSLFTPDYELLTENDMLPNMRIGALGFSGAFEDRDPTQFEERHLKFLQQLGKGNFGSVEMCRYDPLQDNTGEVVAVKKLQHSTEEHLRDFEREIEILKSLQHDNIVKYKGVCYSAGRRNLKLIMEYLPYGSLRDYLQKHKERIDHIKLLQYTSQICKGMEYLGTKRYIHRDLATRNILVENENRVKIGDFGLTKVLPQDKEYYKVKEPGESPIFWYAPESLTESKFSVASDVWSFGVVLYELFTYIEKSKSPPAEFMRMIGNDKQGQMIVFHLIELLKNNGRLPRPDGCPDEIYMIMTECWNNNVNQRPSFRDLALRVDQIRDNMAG
T2 sequence (P98170 whole entry, looked up): as the sequence (P98170 whole entry, looked up) above
Chain of Tyrosine-protein kinase JAK1 (P23458 whole entry): as the sequence (P23458 whole entry, looked up) above
Chain of JAK3/JAK1 (P23458 whole entry, one chain of several): as the sequence (P23458 whole entry, looked up) above
Chain of Tyrosine-protein kinase JAK2 (O60674 whole entry): as the sequence (O60674 whole entry, looked up) above

Activity [1]	Activity [2] [%]	chromatographic logD [3]	Activity [4]	Activity [5]	Activity [6]	SMILES	other results
Active	< 35	5 to 8	inactive			CN[C@@H](C)C(=O)N[C@H](C(=O)N1C[C@@H](NC(=O)CCCCCCCCCn2cc(Nc3ncc(Cl)c(NCc4cc(F)ccc4F)n3)cn2)C[C@H]1C(=O)N[C@@H]1CCCc2ccccc21)C1CCCCC1	
				inactive	inactive	CN[C@H](C)C(=O)N[C@@H](C(=O)N1C[C@H](NC(=O)CCCCCCCCCN2CCN(CCCOc3ccc(-c4cnc5cccc(-c6cc(F)c(CN7CCS(=O)(=O)CC7)c(F)c6)c5n4)cc3OC)CC2)C[C@@H]1C(=O)N[C@H]1CCCc2ccccc21)C1CCCCC1	
Active	< 35	5 to 8	inactive			CN[C@@H](C)C(=O)N[C@H](C(=O)N1C[C@@H](NC(=O)COCCOCCOCCOCCN2CCN(CCCOc3ccc(-c4cnc5cccc(-c6cc(F)c(CN7CCS(=O)(=O)CC7)c(F)c6)c5n4)cc3OC)CC2)C[C@H]1C(=O)N[C@@H]1CCCc2ccccc21)C1CCCCC1	
Active	< 35	5 to 8	inactive	48%	65%	CN[C@@H](C)C(=O)N[C@H](C(=O)N1C[C@@H](NC(=O)CCCCCCCCCN2CCN(CCCOc3ccc(-c4cnc5cccc(-c6cc(F)c(CN7CCS(=O)(=O)CC7)c(F)c6)c5n4)cc3OC)CC2)C[C@H]1C(=O)N[C@@H]1CCCc2ccccc21)C1CCCCC1	Activity [11]: inactive; Activity [12]: inactive; Activity [15]: Active; Activity [16]: inactive; Activity [17]: inactive
Active	< 35	5 to 8	inactive			CN[C@@H](C)C(=O)N[C@H](C(=O)N1C[C@@H](NC(=O)CCCCCCCCCOc2cc(F)cc(CNc3nc(Nc4cnn(C)c4)ncc3Cl)c2F)C[C@H]1C(=O)N[C@@H]1CCCc2ccccc21)C1CCCCC1	Activity [18]: inactive; Activity [19]: inactive

Second part, the compound before the results:

SMILES	Activity [1]	Activity [2] [%]	chromatographic logD [3]	Activity [4]	Activity [5]	Activity [6]	other results
CN[C@@H](C)C(=O)N[C@H](C(=O)N1C[C@@H](NC(=O)COCCOCCOCCOCCn2cc(Nc3ncc(Cl)c(NCc4cc(F)ccc4F)n3)cn2)C[C@H]1C(=O)N[C@@H]1CCCc2ccccc21)C1CCCCC1	Active	< 35	5 to 8	inactive			
COc1cc(-c2cnc3cccc(-c4cc(F)c(CN5CCS(=O)(=O)CC5)c(F)c4)c3n2)ccc1OCCCN1CCOCC1			6		inactive	inactive	IC50 [7]: 316 nM; IC50 [8]: 7.94 nM; IC50 [9]: 0.251 nM; IC50 [10]: 7.94 nM; Activity [11]: inactive; Activity [12]: inactive; Selectivity ratio [13]: 40; Selectivity ratio [14]: 40
OCCn1cc(Nc2ncc(Cl)c(NCc3cc(F)ccc3F)n2)cn1			3.5				IC50 [7]: 7.94 nM; IC50 [8]: < 0.158 nM; IC50 [9]: 0.316 nM; IC50 [10]: 1 nM; Selectivity ratio [13]: > 50; Selectivity ratio [14]: 8
CN[C@@H](C)C(=O)N[C@H](C(=O)N1C[C@@H](NC(=O)COCCOCCOCCOCCOc2cc(F)cc(CNc3nc(Nc4cnn(C)c4)ncc3Cl)c2F)C[C@H]1C(=O)N[C@@H]1CCCc2ccccc21)C1CCCCC1	Active	< 35	5 to 8	inactive			
